# High-throughput results from PubChem BioAssay.
# ABHD4 inh: inhibits mouse alpha/beta hydrolase domain 4. 370,000 compounds, 0.54% hits. inhibition, % at 8.92 µM. purified mABHD4, FP-Rh probe fluorescence polarization. Q8VD66;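 active = inhibition exceeding the mean over every tested compound plus 3 SD, cut at about 30% in these data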;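 note: 0% = plate median of compound wells and 100% = S159A mutant with DMSO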
#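 Assay system: Wild-type mouse ABHD4 protein | Medium: HEPES pH 7.0 buffer, 150 mM NaCl, 0.01% Pluronic F-127 | Incubation: Enzyme–compound pre-incubation 45 min, then probe 60 min, both 25 °C | Technique: Fluorescence polarization with parallel and perpendicular emission, 525/598 nm | Evaluation: % inhibition of FP-Rh probe binding versus controls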
# TCR-CD3 inh: inhibitors of human TCR-CD3 interaction; TAMRA-labeled TCR probe fluorescence, biochemical; inhibition, % at 9.4 µM; 360,000 compounds, 0.37% hits; AID 651800; in the data active = inhibition above about 19%;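 note: recombinant mutant TCR 2C K166C tagged with TAMRA read by polarization; 0% = receptor in buffer alone and 100% = receptor with positive control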
# SIAE primary: inhibitors of human sialic acid acetylesterase SIAE; Q9HAT2; SIAE FP-Rh probe binding, fluorescence polarization; inhibition, % at 9.66 µM; 370,000 compounds, 0.69% hits; AID 1053197;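 active = inhibition above a cutoff: mean of compounds within the control limits plus 3 SD of those, cut at about 17% in these data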;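 note: 0% = plate median of compound wells and 100% = probe without SIAE protein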
# PRMT1 inh: blocks human protein arginine methyltransferase 1. Q99873. recombinant PRMT1, activity-based probe fluorescence polarization. inhibition, % at 2.79 µM. 370,000 compounds, 1.3% hits. AID 652257;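 active = inhibition above about 21% made by adding two undisclosed values, limit read from the data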
# HTRA1 inhibitor: inhibitors of human serine peptidase HTRA1. Q92743. recombinant HTRA1, FP-rhodamine activity-based probe, fluorescence polarization. inhibition, % at 5.96 µM. 340,000 compounds, 0.5% hits; in the data active = inhibition above about 36%;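 note: 0% = enzyme with DMSO and 100% = wells lacking enzyme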
# Target sequence (Q92743 whole entry, looked up): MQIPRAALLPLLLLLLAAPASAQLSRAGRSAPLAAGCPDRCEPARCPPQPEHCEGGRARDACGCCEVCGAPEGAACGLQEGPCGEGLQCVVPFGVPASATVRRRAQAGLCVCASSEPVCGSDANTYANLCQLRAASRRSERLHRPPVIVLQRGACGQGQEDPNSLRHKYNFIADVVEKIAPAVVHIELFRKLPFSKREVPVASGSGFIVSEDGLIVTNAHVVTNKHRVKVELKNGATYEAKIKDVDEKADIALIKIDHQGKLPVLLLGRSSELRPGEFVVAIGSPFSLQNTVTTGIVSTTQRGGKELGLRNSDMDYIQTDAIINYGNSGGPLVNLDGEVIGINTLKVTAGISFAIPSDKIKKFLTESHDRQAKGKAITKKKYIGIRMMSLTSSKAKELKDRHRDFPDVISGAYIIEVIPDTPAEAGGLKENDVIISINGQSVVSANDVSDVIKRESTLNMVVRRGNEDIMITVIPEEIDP
# SIAE inh conf: human SIAE inhibition, confirmation. shares compounds with SIAE primary. SIAE FP-Rh activity-based probe, fluorescence polarization. inhibition, % at 9.66 µM. 2,300 compounds, 13% hits. AID 1117263;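 active = mean inhibition of the replicates above the hit cutoff set in the primary screen, cut at about 17% in these data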;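 note: 0% = SIAE with DMSO and probe and 100% = probe without SIAE; inhibitors lower polarization as more probe stays unbound to SIAE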
# * hit, by the source's call; · = no result shown. Only some compounds are listed: those with a hit (about 2.5% of all), similar ones and a draw of the others.
SMILES,ABHD4 inh,TCR-CD3 inh,SIAE primary,PRMT1 inh,HTRA1 inhibitor,SIAE inh conf
O=c1oc2ccccc2nc1/C=C(\O)c1ccccc1,23,4,-3,18,·,·
Cc1ccccc1/C=N/n1c(COc2ccccc2)n[nH]c1=S,-4,3,11,-1,-2,·
COc1ccc2c(c1)N[C@@](CCNC=O)(c1[nH]c3ccccc3c1CCNC=O)C2=O,-2,·,0,6,·,·
CC(=O)Nc1ccc(NC(=O)C(C)OC(=O)COc2ccc(Nc3ccccc3)cc2)cc1 (centres undefined),8,0,23*,11,12,8
Cc1ccc(OCCNC(=O)[C@H]2O[C@@H](n3ccc(=O)[nH]c3=O)[C@H](O)[C@@H]2O)cc1C,0,5,-7,-2,·,·
CCOC(=O)[C@]12CCCC=C1N(Cc1ccc(OC)cc1)C(=O)[C@@H]2CC(=O)NCCc1ccccc1OC,1,·,1,-3,·,·
O=[N+]([O-])c1ccc(NC2CCCC2)cc1,4,3,19*,0,-9,1
Cc1cccc(N2CCN(C(C(=O)NCc3ccccc3)c3ccc(F)cc3)CC2)c1C (centres undefined),2,-1,-3,0,·,·
CCN1CCN(C(=O)c2ccc(N3CC4CC(C3)c3cccc(=O)n3C4)c(NC(=O)c3cc(OC)cc(OC)c3)c2)CC1 (centres undefined),7,0,27*,2,-5,4
COCCNc1nc(-c2ccc(OC)cc2)c(-c2ccc(OC)cc2)s1,5,-9,19*,3,16,7
CCN1CCN(CCC(=O)Nc2cc(OC)ccc2OC)CC1,4,-2,20*,1,0,6
S=C(Nc1ccc(Cl)cc1)OC1CCC12CCC(c1ccccc1)CC2 (centres undefined),-22,·,-12,-8,·,·
CC(C)C(=O)N1CC[C@H]2[C@H](CCCN2Cc2ccc(F)cc2)C1,-9,·,0,6,·,·
O=C(Nc1ncccc1O)c1ccc2c(c1)OCCO2,8,4,6,3,5,·
C/C(=N\NC(=S)Nc1cccc(C)c1)c1cc2ccccc2o1,3,1,19*,-2,-8,6
O=C(CN1CCN(S(=O)(=O)c2ccc3c(c2)OCCO3)CC1)Nc1cccc(F)c1,2,4,19*,2,-2,0
O=C(Nc1ccc(Cl)cc1C(F)(F)F)c1ccccc1Cl,-3,-8,29*,-3,-8,-5
Cc1ccccc1C(=O)Nc1nnc(-c2cccnc2)o1,-2,-4,18*,-2,0,-5
COc1ccc(/C=N/NC(=O)c2ccc(O)cc2)cc1CN1CCCc2ccccc21,-1,-5,26*,0,-25,-4
CCOC(=O)c1c(NC(C)=O)sc2c1CCN(Cc1ccccc1)C2,10,-8,3,1,0,·
C[C@@H]1[C@@H](c2ccccc2)c2cc3ccccc3nc2-c2nc3ccccc3cc2[C@@H]1C(=O)N1CCCC1,1,·,-1,2,·,·
CN(C)C(=S)N=Nc1[nH]c2ccccc2c1O,3,-3,21*,1,·,-9
CCN(CC)c1nc2c(c(=O)[nH]c(=O)n2C)n1Cc1ccccc1,0,8,0,-3,3,·
CCCCCCNC(=O)C1CSCCS(=O)(=O)N1Cc1ccc(C)cc1 (centres undefined),-6,·,-2,-4,·,·
CS(=O)(=O)c1ccc(Cl)c(NC(=O)c2cccc(N3C(=O)CCC3=O)c2)c1,6,-11,19*,2,0,3
SMILES,ABHD4 inh,TCR-CD3 inh,SIAE primary,PRMT1 inh,HTRA1 inhibitor,SIAE inh conf
CSC[C@@H]1NC(=S)N(c2ccc(C)cc2)C1=O,-3,-1,52*,0,-50,-110
CN(Cc1ccccc1)C(=O)OCc1cn(Cc2c(F)cccc2F)nn1,0,·,3,0,·,·
CC(=O)OCCCNc1cc(Sc2nc3ccccc3s2)c2nonc2c1[N+](=O)[O-],·,·,·,·,7,·
Cc1nn(Cc2ccc(Cl)cc2Cl)c(C)c1NC(=O)c1nc2n(n1)C(C(F)F)CC(C)N2 (centres undefined),6,-5,31*,0,0,2
O=C(Nc1ccc(F)cc1)Nc1c(-c2ccc(F)cc2)nc2ncccn12,1,·,-1,0,·,·
O=C(CNc1ccc2ccccc2c1)N/N=C/c1cc2ccccc2nc1Cl,23,0,18*,5,7,-10
Cc1ccc(CN[C@@H]2CC[C@@]34CCCN3C(=O)CCC[C@H]4C2)cc1,2,·,-1,-1,·,·
CCC(CC)C(=O)NCCCCc1ccccc1,-2,5,20*,0,4,-2
CCOC(=O)c1ccc(CC(=O)c2oc3cc(O)ccc3c2C)o1,2,-2,-6,4,-4,·
CCOc1ccc(N(C(C)C(=O)N2CCCCCC2)S(C)(=O)=O)cc1 (centres undefined),1,9,18*,0,5,-2
O=C(CCS(=O)(=O)c1cccs1)Nc1ccc(C(=O)NCc2ccccc2)cc1,-1,-4,-3,2,-10,·
COc1ccccc1C(=O)N1CCN(C(=O)[C@H]2O[C@@H](n3cnc4c(N)ncnc43)[C@H](O)[C@@H]2O)CC1,-6,-6,23*,9,·,21*
CCOc1ccc(OCC)c(NC(=O)Nc2ccc3c(c2)N(C)C(=O)CS3)c1,10,4,22*,0,-2,1
CCOc1ccc(N=C2NC(=O)S/C2=C\c2ccc(N(C)C)cc2)cc1,8,2,-99,3,-2,·
Nc1nonc1N/N=C/c1c(O)ccc2ccccc12,22,16,18*,1,17,-22
CC(C)(C)c1ccc(C(=O)Nc2cc(Cl)ccc2-c2nn[nH]n2)cc1,-154,·,-124,7,·,·
CC(Sc1nc2cc([N+](=O)[O-])ccc2n1-c1ccc(F)cc1)C(=O)NCc1ccc2c(c1)OCO2 (centres undefined),8,5,7,10,-10,·
O=C1CC(SC(=Nc2ccccc2)Nc2ccccc2)C(=O)N1c1ccc(Cl)cc1 (centres undefined),-5,-7,-7,-1,-3,·
O=C(Nc1ccc(Br)c2ccccc12)c1ccc2ccccc2c1O,18,-2,26*,11,19,-5
